Values after ≈ are worked out from the molar mass of the structure shown.
Experiments:
Type in all cases: functional
Aspergillus niger [1] = experiment: Antifungal activity against Aspergillus niger MTCC 1881 at 200 ug/mL incubated at 4 degC for 24 hrs followed by subsequent incubation at 37.5 degC for 3 days by poisoned food method; settings: read-out: DIZ
Staphylococcus aureus [2] = experiment: Antibacterial activity against Staphylococcus aureus ATCC 19433 at 200 ug/mL measured after 24 hrs by filter paper disc method; settings: ATCC 19433, 24 h, read-out: DIZ
Escherichia coli [3] = experiment: Antibacterial activity against Escherichia coli ATCC 8739 at 200 ug/mL measured after 24 hrs by filter paper disc method; settings: ATCC 8739, 24 h, read-out: DIZ
Bacillus spizizenii [4] = experiment: Antibacterial activity against Bacillus subtilis ATCC 6633 at 200 ug/mL measured after 24 hrs by filter paper disc method; settings: ATCC 6633, 24 h, read-out: DIZ
Proteus vulgaris [5] = experiment: Antibacterial activity against Proteus vulgaris […] at 200 ug/mL measured after 24 hrs by filter paper disc method; settings: read-out: DIZ
Aspergillus flavus [6] = experiment: Antifungal activity against Aspergillus flavus MTCC 1884 at 200 ug/mL incubated at 4 degC for 24 hrs followed by subsequent incubation at 37.5 degC for 3 days by poisoned food method; settings: read-out: DIZ
Aspergillus flavus [7] = experiment: Ratio of MFC to MIC for Aspergillus flavus MTCC 1884
Staphylococcus aureus [8] = experiment: Antibacterial activity against Staphylococcus aureus ATCC 19433 measured after 24 hrs by broth dilution method
In short: (§1)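 MIC is the lowest concentration that arrests growth of the organism.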

Escherichia coli [9] = experiment: Bactericidal activity against Escherichia coli ATCC 8739 measured after 24 hrs by broth dilution method
In short: (§2)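 MBC/MFC is found by further steps carried out once the MIC has been determined.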

Aspergillus niger [10] = experiment: Fungicidal activity against Aspergillus niger MTCC 1881 measured after 2 days by broth dilution method; in short: as §2
Staphylococcus aureus [11] = experiment: Bactericidal activity against Staphylococcus aureus ATCC 19433 measured after 24 hrs by broth dilution method; in short: as §2
Aspergillus niger [12] = experiment: Antifungal activity against Aspergillus niger MTCC 1881 measured after 2 days by broth dilution method; in short: as §1
Proteus vulgaris [13] = experiment: Antibacterial activity against Proteus vulgaris […] measured after 24 hrs by broth dilution method; in short: as §1
Aspergillus flavus [14] = experiment: Antifungal activity against Aspergillus flavus MTCC 1884 measured after 2 days by broth dilution method; in short: as §1
Aspergillus flavus [15] = experiment: Fungicidal activity against Aspergillus flavus MTCC 1884 measured after 2 days by broth dilution method; in short: as §2
Escherichia coli [16] = experiment: Antibacterial activity against Escherichia coli ATCC 8739 measured after 24 hrs by broth dilution method; in short: as §1
Bacillus spizizenii [17] = experiment: Antibacterial activity against Bacillus subtilis ATCC 6633 measured after 24 hrs by broth dilution method; in short: as §1
Bacillus spizizenii [18] = experiment: Bactericidal activity against Bacillus subtilis ATCC 6633 measured after 24 hrs by broth dilution method; in short: as §2
Proteus vulgaris [19] = experiment: Bactericidal activity against Proteus vulgaris […] measured after 24 hrs by broth dilution method; in short: as §2
Escherichia coli [20] = experiment: Ratio of MBC to MIC for Escherichia coli ATCC 8739
Proteus vulgaris [21] = experiment: Ratio of MBC to MIC for Proteus vulgaris […]
Staphylococcus aureus [22] = experiment: Ratio of MBC to MIC for Staphylococcus aureus ATCC 19433

SMILES	zone of inhibition at 200 µg/mL (Aspergillus niger [1]) [mm]	zone of inhibition at 200 µg/mL (Staphylococcus aureus [2]) [mm]	zone of inhibition at 200 µg/mL (Escherichia coli [3]) [mm]	zone of inhibition at 200 µg/mL (Bacillus spizizenii [4]) [mm]	zone of inhibition at 200 µg/mL (Proteus vulgaris [5]) [mm]	zone of inhibition at 200 µg/mL (Aspergillus flavus [6]) [mm]	MIC (Staphylococcus aureus [8]) [µg]	MBC (Escherichia coli [9]) [µg]	MFC (Aspergillus niger [10]) [µg]	MBC (Staphylococcus aureus [11]) [µg]	MIC (Aspergillus niger [12]) [µg]	MIC (Proteus vulgaris [13]) [µg]	MIC (Aspergillus flavus [14]) [µg/mL]	MFC (Aspergillus flavus [15]) [µg]	MIC (Escherichia coli [16]) [µg]	MIC (Bacillus spizizenii [17]) [µg/mL]	MBC (Bacillus spizizenii [18]) [µg]	MBC (Proteus vulgaris [19]) [µg]	also measured
Cc1nc(-c2ccc(-c3cccc(C=O)c3)cc2)c(C)s1	3.92	8.02	9.56	6.65	7.39	6.29	–	–	–	–	–	–	–	–	–	–	–	–	–
COc1ccc(-c2ccc(-c3nc(C)sc3C)cc2)cc1	23.4	25.5	27.1	22.1	21.6	24.9	50	25	100	>200	12.5	25	25 (≈ 84.6 µM)	50	12.5	6.25 (≈ 21.2 µM)	100	100	Ratio (Aspergillus flavus [7]): 2; Ratio (Escherichia coli [20]): 2
O=C(O)c1cn(C2CC2)c2cc(N3CCNCC3)c(F)cc2c1=O [CIPROFLOXACIN]	–	27	29.8	25.5	23.2	–	6.25	–	–	–	–	–	–	–	6.25	6.25 (≈ 18.9 µM)	–	–	–
Cc1ccc(-c2ccc(-c3nc(C)sc3C)cc2)cc1	19.7	23.1	24.2	21.1	19.5	21.3	100	100	>200	>200	25	50	25 (≈ 89.5 µM)	100	12.5	–	100	100	–
COc1cccc(-c2ccc(-c3nc(C)sc3C)cc2)c1	6.32	17.5	19.2	15.2	18.8	9.11	–	–	–	–	–	–	–	–	–	–	–	–	–
COc1ccc(-c2ccc(-c3nc(C)sc3C)cc2)cc1OC	22.5	24.1	25.6	22	20.9	24.2	25	200	100	50	25	25	–	200	50	12.5 (≈ 38.4 µM)	100	100	Ratio (Proteus vulgaris [21]): 2; Ratio (Staphylococcus aureus [22]): 2

Reference: ChEMBL document CHEMBL3872212, “Synthesis, antimicrobial activity and advances in structure-activity relationships (SARs) of novel tri-substituted thiazole derivatives” (2016)
